From ChEMBL document CHEMBL1140336, “Synthesis, structure-activity relationships, and biological evaluation of fatty alcohol phosphates as lysophosphatidic acid receptor ligands, activators of PPARgamma, and inhibitors of autotaxin” (J Med Chem, 2005)
pEC50, pIC50, pKi: −log10 of the molar value.

Key:
[1] = biological target: T1, Lysophosphatidic acid receptor 2 (Homo sapiens, UniProt Q9HBW0); experiment: Inhibition of LPA-induced calcium transients in RH7777 rat hepatoma cells expressing LPA2 receptor; assay type: functional, cell-based
[2] = biological target: T1, Lysophosphatidic acid receptor 2; experiment: Inhibition of LPA-induced calcium transients in RH7777 rat hepatoma cells expressing LPA2 receptor; No effect; assay type: functional, cell-based
Outline: (§1)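 Fura-2 Ca2+ assay. RH7777 cells stably expressing LPA1, LPA2 or LPA3, or PC-3 cells (endogenous LPA1-3), seeded at 50000 cells/well on poly-D-lysine and grown overnight. Serum-starved in modified Krebs, pH 7.4, for 6-8 h (PC-3: 12 h), then Fura-2 AM loaded for 35 min. Compound added at 15 s; wells read 80-120 s. Transient taken as peak minus baseline 340/380 ratio. Antagonism: LPA 18:1 coapplied; highest concentration 30 μM.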

[3] = biological target: T2, Lysophosphatidic acid receptor 3 (Homo sapiens, UniProt Q9UBY5); experiment: Binding affinity for Lysophosphatidic acid receptor 3 expressed in RH7777 rat hepatoma cells; assay type: cell-based; outline: as §1
T2 sequence (Q9UBY5 whole entry): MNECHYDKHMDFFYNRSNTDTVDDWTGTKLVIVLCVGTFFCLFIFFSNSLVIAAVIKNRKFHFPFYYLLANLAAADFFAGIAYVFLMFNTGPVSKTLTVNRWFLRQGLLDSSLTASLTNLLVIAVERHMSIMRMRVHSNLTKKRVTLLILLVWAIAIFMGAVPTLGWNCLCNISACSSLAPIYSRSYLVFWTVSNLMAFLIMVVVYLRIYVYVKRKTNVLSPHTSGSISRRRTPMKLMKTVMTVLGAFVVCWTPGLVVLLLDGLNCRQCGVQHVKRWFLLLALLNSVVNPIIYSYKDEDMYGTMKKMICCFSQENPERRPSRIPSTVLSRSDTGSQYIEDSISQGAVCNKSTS

[4] = biological target: T2, Lysophosphatidic acid receptor 3; experiment: Inhibition of LPA-induced calcium transients in RH7777 rat hepatoma cells expressing LPA3 receptor; No effect; assay type: functional, cell-based; outline: as §1
[5] = Percent maximal efficacy in PC-3 cells; assay type: functional, Homo sapiens
Outline: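 PC-3 human prostate cancer cells, which express LPA1-3 endogenously, 50000 cells/well. Serum-starved 12 h in modified Krebs, loaded with Fura-2 AM, read in a FlexStation. Ca2+ transient = 340/380 ratio peak minus baseline. Agonism (Emax as % of maximal LPA 18:1 response) and inhibition of LPA-induced transients were measured.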

[6] = biological target: T3, Lysophosphatidic acid receptor 1 (Homo sapiens, UniProt Q92633); experiment: (§2) Inhibition of LPA-induced calcium transients in RH7777 rat hepatoma cells expressing LPA1 receptor; No effect; assay type: functional, cell-based; outline: as §1
[7] = biological target: T3, Lysophosphatidic acid receptor 1; experiment: as §2; assay type: functional, cell-based; remark: listed apart in the source
PC-3 = experiment: Inhibitory concentration against LPA expressed in PC-3 cells; Weak antagonist; assay type: functional, cell-based, Homo sapiens; outline: as §1
[8] = biological target: T2, Lysophosphatidic acid receptor 3; experiment: Inhibition of LPA-induced calcium transients in RH7777 rat hepatoma cells expressing LPA3 receptor; assay type: functional, cell-based; outline: as §1

T3 sequence (Q92633 whole entry): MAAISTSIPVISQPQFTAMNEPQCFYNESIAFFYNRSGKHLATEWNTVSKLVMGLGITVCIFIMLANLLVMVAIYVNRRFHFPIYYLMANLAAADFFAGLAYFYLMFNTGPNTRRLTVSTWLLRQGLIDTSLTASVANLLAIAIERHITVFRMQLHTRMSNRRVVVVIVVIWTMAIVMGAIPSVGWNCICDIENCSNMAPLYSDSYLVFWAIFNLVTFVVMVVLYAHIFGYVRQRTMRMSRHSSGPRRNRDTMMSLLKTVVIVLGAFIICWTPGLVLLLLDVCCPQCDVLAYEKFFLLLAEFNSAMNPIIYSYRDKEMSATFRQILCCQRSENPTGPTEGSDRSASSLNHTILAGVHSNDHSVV
T1 sequence (Q9HBW0 whole entry): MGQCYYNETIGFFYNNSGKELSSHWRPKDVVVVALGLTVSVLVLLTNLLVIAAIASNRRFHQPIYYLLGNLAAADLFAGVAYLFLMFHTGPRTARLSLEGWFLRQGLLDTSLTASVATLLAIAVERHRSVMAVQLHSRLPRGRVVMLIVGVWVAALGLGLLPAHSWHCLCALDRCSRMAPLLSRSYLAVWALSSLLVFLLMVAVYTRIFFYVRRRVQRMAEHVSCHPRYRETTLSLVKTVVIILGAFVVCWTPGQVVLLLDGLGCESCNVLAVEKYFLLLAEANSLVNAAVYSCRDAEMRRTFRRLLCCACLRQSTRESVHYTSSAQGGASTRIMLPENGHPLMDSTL

pEC50 [1]: ~4.96
IC50 [2]: Not Active
pKi [3]: 5.63
EC50 [4]: Not Active
EC50 [6]: Not Active
IC50 [7]: Not Active
IC50 (PC-3): Partial antagonist
pIC50 [8]: 5.25
SMILES: CCCCCCCCCCCCCCCC(=O)N[C@@H](Cc1ccc(OP(=O)(O)O)cc1)C(=O)O
Emax [5]: 25%
